Experiments:
[1] = Inhibition of influenza B virus (B/PHUKET/3073/2013)) Neuraminidase in using 4-MUNANA as substrate preincubated for 10 mins followed by substrate addition and measured after 40 mins by fluorescence based assay
How it was run: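 Influenza B/PHUKET/3073/2013 NA, in MES buffer at pH 6.5 with CaCl₂, was preincubated with inhibitor for 10 min at 37°C. MUNANA substrate was added for 40 min at 37°C, and the reaction was stopped with 0.2 M glycine-NaOH at pH 10.2. Fluorescence was read at ex 365 / em 455 nm minus substrate blanks. IC50 was taken from % inhibition curves, mean ± SD of three experiments.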

Influenza A virus [2] = assay: Antiviral activity against Influenza A virus (A/goose/Guangdong/SH7/2013(H5N1)) infected in CEF cells assessed as reduction in virus-induced cytopathic effect incubated for 48 hrs by CCK-8 assay; format: functional, organism-based
Influenza A virus [3] = assay: Antiviral activity against Influenza A virus (A/Chicken/Hebei/LZF/2014(H5N2)) infected in CEF cells assessed as reduction in virus-induced cytopathic effect incubated for 48 hrs by CCK-8 assay; format: functional, organism-based
[4] = Cytotoxicity against chicken CEF cells assessed as reduction in cell viability incubated for 48 hrs by CCK8 assay; format: cell-based, Gallus gallus
How it was run: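 Mock-infected chicken embryo fibroblasts received 2-fold serial dilutions of compound in DMEM with 1% FBS for 48 h at 37°C under 5% CO₂. Viability was read by CCK-8 (90 min, A450).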

[5] = target: Neuraminidase (Influenza A virus (A/Memphis/1/1971(H3N2)), UniProt P03471); assay: Inhibition of influenza A virus (A/Chicken/Hebei/LZF/2014(H5N2)) Neuraminidase N2 in using 4-MUNANA as substrate preincubated for 10 mins followed by substrate addition and measured after 40 mins by fluorescence based assay
Sequence of Neuraminidase (Influenza A virus (A/Memphis/1/1971(H3N2)), UniProt P03471) (P03471 whole entry): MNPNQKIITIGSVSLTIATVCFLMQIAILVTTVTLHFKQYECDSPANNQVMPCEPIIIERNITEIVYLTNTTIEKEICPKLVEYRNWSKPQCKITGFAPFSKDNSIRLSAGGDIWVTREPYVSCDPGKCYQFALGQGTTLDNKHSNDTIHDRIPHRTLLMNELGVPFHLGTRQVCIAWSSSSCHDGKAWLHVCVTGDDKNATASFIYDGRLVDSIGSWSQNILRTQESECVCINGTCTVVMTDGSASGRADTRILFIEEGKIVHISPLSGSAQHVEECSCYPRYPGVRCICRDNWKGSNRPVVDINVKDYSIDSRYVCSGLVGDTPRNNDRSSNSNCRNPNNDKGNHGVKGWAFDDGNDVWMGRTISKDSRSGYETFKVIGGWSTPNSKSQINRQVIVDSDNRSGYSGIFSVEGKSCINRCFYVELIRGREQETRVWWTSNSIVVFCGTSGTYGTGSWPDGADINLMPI

| Structure (SMILES) | IC50 [1] | EC50 (Influenza A virus [2]) | EC50 (Influenza A virus [3]) | CC50 at 48 h [4] | IC50 [5] |
| --- | --- | --- | --- | --- | --- |
| CCC(CC)O[C@@H]1C=C(C(=O)O)C[C@H](N)[C@H]1NC(C)=O [OSELTAMIVIR CARBOXYLATE] | 0.037 µM | 0.82 µM | 0.17 µM | > 200 µM | – |
| CCC(CC)O[C@@H]1C=C(C(=O)O)C[C@H](NCc2ccc(SC)cc2)[C@H]1NC(C)=O | 7.97 µM | 0.66 µM | 0.48 µM | > 200 µM | 8.34 µM |
| CCC(CC)O[C@@H]1C=C(C(=O)NCc2ccc(C(=O)O)cc2)C[C@H](NCc2ccc(N3CCCC3)cc2)[C@H]1NC(C)=O | – | – | – | – | 4.7 µM |
| CCC(CC)O[C@@H]1C=C(C(=O)N[C@@H](C(=O)O)C(C)C)C[C@H](NCc2ccc(SC)cc2)[C@H]1NC(C)=O | > 100 µM | > 100 µM | 26.6 µM | > 200 µM | – |
| CCC(CC)O[C@@H]1C=C(C(=O)N[C@@H](C(=O)O)C(C)C)C[C@H](NCc2ccc(Sc3ccccc3)cc2)[C@H]1NC(C)=O | > 100 µM | – | – | – | > 100 µM |
| CCC(CC)O[C@@H]1C=C(C(=O)NCc2ccc(Cl)cc2)C[C@H](NCc2ccc(N3CCCC3)cc2)[C@H]1NC(C)=O | – | > 100 µM | > 100 µM | 77.1 µM | 0.94 µM |
| CCC(CC)O[C@@H]1C=C(C(=O)N[C@@H](C(=O)O)C(C)C)C[C@H](NCc2ccc(N3CCCC3)cc2)[C@H]1NC(C)=O | – | – | – | – | 2.41 µM |
| CCC(CC)O[C@@H]1C=C(C(=O)NCc2ccc(Cl)cc2)C[C@H](NCc2ccc(SC)cc2)[C@H]1NC(C)=O | > 100 µM | – | – | – | – |
| CCC(CC)O[C@@H]1C=C(C(=O)NCc2ccc(C(=O)O)cc2)C[C@H](NCc2ccc(Sc3ccccc3)cc2)[C@H]1NC(C)=O | – | – | – | – | > 100 µM |
| CCC(CC)O[C@@H]1C=C(C(=O)NCc2ccc(F)cc2)C[C@H](NCc2ccc(N3CCCC3)cc2)[C@H]1NC(C)=O | – | – | – | – | 48.4 µM |
| CCC(CC)O[C@@H]1C=C(C(=O)NCc2ccc(C(=O)O)cc2)C[C@H](NCc2ccc(N(CC)CC)cc2)[C@H]1NC(C)=O | – | – | – | – | 13.3 µM |
